Consider three compounds from ChEMBL document CHEMBL1821591, “Cytotoxic bipyridines from the marine-derived actinomycete Actinoalloteichus cyanogriseus WH1-2216-6” (J Nat Prod, 2011).

≈ marks a conversion by molar mass, not a printed value.

For one experiment, the system named is HL-60. Briefly: Cytotoxicity against human HL60 cells after 72 hrs by MTT assay. The format is functional, cell-based. The settings on record: HL-60, 72 h. The procedure, abridged: (§1)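 MTT read-out on HL-60, K562 and KB; activity expressed as IC50 in μM.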
Background: Formazan colour is commonly taken as a measure of viable cells.

For another experiment, the system named is K562. Briefly: Cytotoxicity against human K562 cells after 72 hrs by MTT assay. The format is functional, cell-based. The settings on record: K562, 72 h. The procedure, abridged: as §1
A further experiment relates to A549. In words: Cytotoxicity against human A549 cells after 24 hrs by SRB assay. The settings on record: A549, 24 h. The format is functional, cell-based. For orientation: In SRB staining, fixed cells bind dye roughly in proportion to their protein.
The next experiment concerns KB. In words: Cytotoxicity against human KB cells after 72 hrs by MTT assay. The format is functional, cell-based. The procedure, abridged:
as §1

A further experiment deals with Escherichia coli. Briefly: Antimicrobial activity against Escherichia coli after 24 hrs by agar dilution method. The format is functional.
Another experiment concerns Pseudomonas aeruginosa. In words: Antimicrobial activity against Pseudomonas aeruginosa after 24 hrs by agar dilution method. The format is functional. Background: Agar dilution tests growth on a series of plates holding different concentrations.
The subject of a further experiment is Candida albicans. Briefly: Antimicrobial activity against Candida albicans after 24 hrs by agar dilution method. The format is functional.
In the next experiment the test system is Klebsiella aerogenes. In words: Antimicrobial activity against Aerobacter aerogenes after 24 hrs by agar dilution method. The format is functional.

Turning to `COc1cc(/C=N/O)nc(-c2ccccn2)c1` [CAERULOMYCIN A], the IC50 in the experiment on HL-60 was 710 nM; in the experiment on K562 it was > 50000 nM; in the experiment on A549, 260 nM; in the experiment with KB, > 50000 nM. Besides, the values for the MIC in the experiment on Escherichia coli, in the experiment with Pseudomonas aeruginosa and in the experiment on Candida albicans were 10.9 µM (≈ 2.5 µg/mL), 21.8 µM (≈ 5 µg/mL) and 21.8 µM (≈ 5 µg/mL), respectively.
For `CC(=O)N1CCN(c2ccc(OCC3COC(Cn4ccnc4)(c4ccc(Cl)cc4Cl)O3)cc2)CC1` (centres undefined) [KETOCONAZOLE], the MIC in the experiment with Klebsiella aerogenes worked out at 0.94 µM (≈ 0.5 µg/mL); in the experiment on Escherichia coli, 1.9 µM (≈ 1.01 µg/mL); in the experiment with Pseudomonas aeruginosa it was 3.8 µM (≈ 2.02 µg/mL); with Candida albicans, 1.2 µM (≈ 0.638 µg/mL).
Consider `O=C(O)c1cn(C2CC2)c2cc(N3CCNCC3)c(F)cc2c1=O` [CIPROFLOXACIN LACTATE], for which the MIC against Klebsiella aerogenes stood at 0.94 µM; against Pseudomonas aeruginosa it was 3.8 µM; against Candida albicans, 1.2 µM.

Usually IC50 stands for the concentration needed to halve the response being measured. Low readings indicate greater potency, high ones weaker potency. The MIC is the least concentration at which growth counts as inhibited. Lower therefore signals a more susceptible organism.
